Laboratory results from ChEMBL document CHEMBL1143614, “Structure-activity relationships of the unique and potent agouti-related protein (AGRP)-melanocortin chimeric Tyr-c[beta-Asp-His-DPhe-Arg-Trp-Asn-Ala-Phe-Dpr]-Tyr-NH2 peptide template” (J Med Chem, 2005).
pEC50: −log10 of the molar value.

What was measured:
Mus musculus = species: Mus musculus; experiment: Relative effective concentration for Melanocortin-3 and Melanocortin-4 receptors
Melanocortin receptor 3 = Melanocortin receptor 3 (Mus musculus, UniProt P33033); experiment: Effective concentration for mouse Melanocortin-3 receptor
Procedure, shortened: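 HEK-293 cells stably expressing the mouse receptor (G418 selection), transiently transfected with a CRE/β-galactosidase reporter. Forskolin (10^-4 M) served as the control. After lysis, ONPG was added at 37° and OD405 was read. Signals were normalized to protein content and forskolin; EC50 came from a nonlinear least-squares fit, duplicate or more independent experiments in quadruplicate.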

Melanocortin receptor 3, sequence (P33033 whole entry): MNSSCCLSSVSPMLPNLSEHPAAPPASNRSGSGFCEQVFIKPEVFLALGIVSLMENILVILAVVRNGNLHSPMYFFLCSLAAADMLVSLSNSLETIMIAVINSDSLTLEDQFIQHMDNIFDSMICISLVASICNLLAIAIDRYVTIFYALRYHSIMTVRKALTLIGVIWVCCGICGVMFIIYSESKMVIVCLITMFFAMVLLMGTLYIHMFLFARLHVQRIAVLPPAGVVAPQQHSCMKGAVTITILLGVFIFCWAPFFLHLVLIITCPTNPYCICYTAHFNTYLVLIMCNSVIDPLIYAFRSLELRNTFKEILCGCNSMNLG

**Q.** What does the source list for `C[C@@H]1NC(=O)[C@H](CC(N)=O)NC(=O)[C@H](Cc2ccc(-c3ccccc3)cc2)NC(=O)[C@H](CCCN=C(N)N)NC(=O)[C@@H](Cc2ccccc2)NC(=O)[C@H](Cc2c[nH]cn2)NC(=O)[C@@H](NC(=O)[C@@H](N)Cc2ccc(O)cc2)CC(=O)N([C@@H](Cc2ccc(O)cc2)C(N)=O)[C@@](C)(C(=O)O)NC(=O)[C@H](Cc2ccccc2)NC1=O`?
**A.** Selectivity ratio (Mus musculus): 11; pEC50 (Melanocortin receptor 3): 6.35

**Q.** Which results are given for `C[C@@H]1NC(=O)[C@H](CC(N)=O)NC(=O)[C@H](Cc2c[nH]c3ccccc23)NC(=O)[C@H](CCCN=C(N)N)NC(=O)[C@@H](Cc2ccccc2)NC(=O)[C@H](C)NC(=O)[C@@H](NC(=O)[C@@H](N)Cc2ccc(O)cc2)CC(=O)N([C@@H](Cc2ccc(O)cc2)C(N)=O)[C@@](C)(C(=O)O)NC(=O)[C@H](Cc2ccccc2)NC1=O`?
**A.** Selectivity ratio (Mus musculus): 80; pEC50 (Melanocortin receptor 3): 7.54

**Q.** With `C[C@@H]1NC(=O)[C@H](CC(N)=O)NC(=O)[C@H](Cc2c[nH]c3ccccc23)NC(=O)[C@H](CCCN=C(N)N)NC(=O)[C@@H]2CCCN2C(=O)[C@H](Cc2c[nH]cn2)NC(=O)[C@@H](NC(=O)[C@@H](N)Cc2ccc(O)cc2)CC(=O)N([C@@H](Cc2ccc(O)cc2)C(N)=O)[C@@](C)(C(=O)O)NC(=O)[C@H](Cc2ccccc2)NC1=O` as the compound, how does the pEC50 (Melanocortin receptor 3) read?
**A.** 4.88

**Q.** How did the pEC50 (Melanocortin receptor 3) turn out when `C[C@@H]1NC(=O)[C@H](CC(N)=O)NC(=O)[C@@H]2CCCN2C(=O)[C@H](CCCN=C(N)N)NC(=O)[C@@H](Cc2ccccc2)NC(=O)[C@H](Cc2c[nH]cn2)NC(=O)[C@@H](NC(=O)[C@@H](N)Cc2ccc(O)cc2)CC(=O)N([C@@H](Cc2ccc(O)cc2)C(N)=O)[C@@](C)(C(=O)O)NC(=O)[C@H](Cc2ccccc2)NC1=O` was run?
**A.** 4.41

**Q.** `C[C@@H]1NC(=O)[C@H](CC(N)=O)NC(=O)[C@H](Cc2c[nH]c3ccccc23)NC(=O)[C@H](CCCN=C(N)N)NC(=O)[C@@H](Cc2cccc3ccccc23)NC(=O)[C@H](Cc2c[nH]cn2)NC(=O)[C@@H](NC(=O)[C@@H](N)Cc2ccc(O)cc2)CC(=O)N([C@@H](Cc2ccc(O)cc2)C(N)=O)[C@@](C)(C(=O)O)NC(=O)[C@H](Cc2ccccc2)NC1=O` was tested. Which Selectivity ratio (Mus musculus) did it give?
**A.** 560

**Q.** And the pEC50 (Melanocortin receptor 3)?
**A.** 6.49

**Q.** `C[C@@H]1NC(=O)[C@H](CC(N)=O)NC(=O)[C@H](Cc2c[nH]c3ccccc23)NC(=O)[C@@H]2CCCN2C(=O)[C@@H](Cc2ccccc2)NC(=O)[C@H](Cc2c[nH]cn2)NC(=O)[C@@H](NC(=O)[C@@H](N)Cc2ccc(O)cc2)CC(=O)N([C@@H](Cc2ccc(O)cc2)C(N)=O)[C@@](C)(C(=O)O)NC(=O)[C@H](Cc2ccccc2)NC1=O` was tested. Which pEC50 (Melanocortin receptor 3) did it give?
**A.** 4.76

**Q.** Which results are given for `C[C@@H]1NC(=O)[C@H](CC(N)=O)NC(=O)[C@H](C)NC(=O)[C@H](CCCN=C(N)N)NC(=O)[C@@H](Cc2ccccc2)NC(=O)[C@H](Cc2c[nH]cn2)NC(=O)[C@@H](NC(=O)[C@@H](N)Cc2ccc(O)cc2)CC(=O)N([C@@H](Cc2ccc(O)cc2)C(N)=O)[C@@](C)(C(=O)O)NC(=O)[C@H](Cc2ccccc2)NC1=O`?
**A.** Selectivity ratio (Mus musculus): 19; pEC50 (Melanocortin receptor 3): 4.87

**Q.** How did the pEC50 (Melanocortin receptor 3) turn out when `C[C@@H]1NC(=O)[C@H](CC(N)=O)NC(=O)[C@H](Cc2c[nH]c3ccccc23)NC(=O)[C@H](CCCN=C(N)N)NC(=O)[C@@H](Cc2ccccc2)NC(=O)[C@H](Cc2c[nH]cn2)NC(=O)[C@@H](NC(=O)[C@@H](N)Cc2ccc(O)cc2)CC(=O)N([C@@H](Cc2ccc(O)cc2)C(N)=O)[C@@](C)(C(=O)O)NC(=O)[C@H](Cc2ccccc2)NC1=O` was run?
**A.** 9.01

**Q.** `C[C@@H]1NC(=O)[C@H](CC(N)=O)NC(=O)[C@H](Cc2c[nH]c3ccccc23)NC(=O)[C@H](C)NC(=O)[C@@H](Cc2ccccc2)NC(=O)[C@H](Cc2c[nH]cn2)NC(=O)[C@@H](NC(=O)[C@@H](N)Cc2ccc(O)cc2)CC(=O)N([C@@H](Cc2ccc(O)cc2)C(N)=O)[C@@](C)(C(=O)O)NC(=O)[C@H](Cc2ccccc2)NC1=O` was tested. Which Selectivity ratio (Mus musculus) did it give?
**A.** 730

**Q.** And the pEC50 (Melanocortin receptor 3)?
**A.** 4.62

**Q.** With `C[C@@H]1NC(=O)[C@H](CC(N)=O)NC(=O)[C@H](Cc2c[nH]c3ccccc23)NC(=O)[C@H](CCCCN)NC(=O)[C@@H](Cc2ccccc2)NC(=O)[C@H](Cc2c[nH]cn2)NC(=O)[C@@H](NC(=O)[C@@H](N)Cc2ccc(O)cc2)CC(=O)N([C@@H](Cc2ccc(O)cc2)C(N)=O)[C@@](C)(C(=O)O)NC(=O)[C@H](Cc2ccccc2)NC1=O` as the compound, how does the pEC50 (Melanocortin receptor 3) read?
**A.** 4.51
